Screening data: PubChem, several laboratories
MEKK2 mut-MEK5 – signal of MEK5 binding to mutant human MEKK2 PB1 domain. bead flow cytometry, Alexa488-MEK5 binding to MEKK2 mutant. percent response, % at 10 µM. 290,000 tested, 0.35% active; in the data active = percent response above about 24%, passing the limit was not always enough
HCV NS3 hel inh – HCV NS3 helicase inhibition. NS3 helicase DNA unwinding, Cy5 molecular beacon fluorescence. inhibition, % at 10.9 µM. 290,000 tested, 0.56% active;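 active = inhibition above the mean of all tested compounds plus 3 SD, set per campaign, cut at about 35% in these data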
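Measured by: Cy5 fluorescence, 0 and 60 min reads / Assay system: NS3 helicase fragment of HCV / Control set: low DMSO, high thioflavine S at 110 µM / Times: 1 h reaction at 25 °C, ATP-initiated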
DNA FID counter – fluorescent intercalator displacement, NS3 helicase counter-screen | DNA fluorescent intercalator displacement, fluorescence | inhibition, % at 7.9 µM | 290,000 tested, 0.17% active | AID 1845; in the data active = inhibition above about 37%;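 note: higher means more ethidium bromide displaced from hairpin DNA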
T cruzi repl – T. cruzi replication inhibition. T. cruzi beta-gal in NIH3T3, luminescence, 90 h. inhibition, % (no concentration beside the values). 300,000 tested, 1.4% active. AID 1885;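 active = mean inhibition across valid replicates above about 55%, limit read from the data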;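 note: signal also drops with host cell toxicity which is not excluded here; higher percent means less beta-gal luminescence so fewer parasites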
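System: Mouse NIH/3T3 fibroblasts infected with β-gal-expressing T. cruzi Tulahuen C4 | Quantity: NIH/3T3 cells, 5,000 per well | Reagent: 5000 reporter trypomastigotes per well | Dosing: Compound pinned at 50 nL/well, DMSO | Schedule: 3 h host attachment, then at least 90 h co-culture | Detection: GalScreen luminescence, 60 min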
MEKK3 PB1 HTS – modulators (inhibitors or enhancers) of MEK5 binding to human MEKK3 PB1 domain; bead-based flow cytometry, Alexa488-MEK5 binding to MEKK3; actives lie on both sides; 0 = blocked by unlabeled MEK5, 100 = vehicle; binding response (% of control), % at 10 µM; 290,000 tested, 1.4% active;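 active = binding response more than 3 SD above or below the average of its plate-row segment, actives on both sides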;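 note: Alexa488 bead fluorescence after subtracting the streptavidin-only scavenger bead signal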
Target sequence (Q99759 whole entry, looked up, the tested form may be a part): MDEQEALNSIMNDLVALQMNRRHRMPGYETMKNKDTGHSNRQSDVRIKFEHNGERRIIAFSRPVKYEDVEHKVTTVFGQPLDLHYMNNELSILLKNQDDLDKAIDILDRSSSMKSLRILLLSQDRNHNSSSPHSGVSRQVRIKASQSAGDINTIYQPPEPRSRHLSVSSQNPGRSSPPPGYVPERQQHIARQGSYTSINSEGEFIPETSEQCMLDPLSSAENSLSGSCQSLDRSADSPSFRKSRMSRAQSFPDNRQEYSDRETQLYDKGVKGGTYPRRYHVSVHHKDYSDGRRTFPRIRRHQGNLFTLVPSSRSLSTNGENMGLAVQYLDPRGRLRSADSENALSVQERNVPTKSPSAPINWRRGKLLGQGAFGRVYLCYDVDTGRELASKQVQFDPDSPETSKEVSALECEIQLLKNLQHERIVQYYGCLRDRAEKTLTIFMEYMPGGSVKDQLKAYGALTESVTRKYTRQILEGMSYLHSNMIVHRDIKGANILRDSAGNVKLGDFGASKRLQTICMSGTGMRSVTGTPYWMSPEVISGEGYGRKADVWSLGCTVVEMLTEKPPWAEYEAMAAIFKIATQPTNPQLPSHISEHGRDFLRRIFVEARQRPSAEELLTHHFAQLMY
MEKK2wt PB1 HTS – raises or lowers MEK5 binding to wildtype human MEKK2 PB1 domain. Q9Y2U5. bead flow cytometry, Alexa488-MEK5 binding to MEKK2 WT; actives lie on both sides. binding response (% of control), % at 10 µM. 290,000 tested, 1.1% active. AID 1531; in the data active = binding response below about 67% or above about 130%
MEKK2wt confirm – raises or lowers MEK5 binding to wildtype human MEKK2, retest. shares compounds with MEKK3 PB1 HTS. bead flow cytometry, Alexa488-MEK5 binding to MEKK2 WT; actives lie on both sides. binding response (% of control), % at 10 µM. 5,900 tested, 2.4% active. AID 1892; in the data active = binding response below about 16% or above about 210%; inactive = in between
MEKK2mut-MEK5 – signal of MEK5 binding to mutant human MEKK2, retest; 5,900 tested, 2% active; shares compounds with MEKK3 PB1 HTS; percent response, % at 10 µM; AID 1893; bead flow cytometry, Alexa488-MEK5 binding to MEKK2 mutant; in the data active = percent response mostly above about 71%, no sharp cut-off; inactive = mostly below about 38%;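 note: higher means compound restores mutant binding toward wildtype level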
MEKK3 confirm – MEKK3-MEK5 PB1 inhibition, single concentration confirmation | shares compounds with MEKK3 PB1 HTS | bead flow cytometry, Alexa488-MEK5 binding to MEKK3; stronger effect = lower value | binding response (% of control), % at 10 µM | 5,900 tested, 1.8% active;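 active = binding response below 72% of control, or above a set upper limit, though filed actives all read lower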
Large screens that a line does not name were inactive (follow-up assays come after a bar, where shown); [ ] = remark or other dose. In the library only some 4.1% were active in any assay of this set; here they are far more common.

CCOC(=O)c1ccccc1NC(=O)CN1C(=O)NC(C)(CCc2ccccc2)C1=O (stereo unspecified)	none (no result: MEKK2 mut-MEK5, HCV NS3 hel inh, DNA FID counter, MEKK3 PB1 HTS, MEKK2wt PB1 HTS)
COc1cccc(CN2CC(C(=O)NC3CCCCCC3)CCC2=O)c1 (stereo unspecified)	none
CCn1c(SCC(=O)Nc2cc(C(C)(C)C)nn2-c2ccccc2)nnc1-c1cccs1	MEKK3 PB1 HTS 151 | MEKK2wt confirm inactive | MEKK2mut-MEK5 inactive | MEKK3 confirm inactive
Cc1ccc(C2=NNC(=O)C(c3c[nH]c4ccccc34)C2)cc1 (stereo unspecified)	MEKK3 PB1 HTS 128.0 | MEKK2wt confirm inactive | MEKK2mut-MEK5 inactive | MEKK3 confirm inactive
COc1cc(/C=N/NC(=O)COc2ccccc2[N+](=O)[O-])ccc1OC(=O)c1ccco1	none
O=C(NC1CCCC1)C(=O)N(Cc1cccnc1)C(C(=O)NCC1CCCO1)c1ccco1 (stereo unspecified)	none
CCOc1ccc2nc(NC(=O)COC)sc2c1	none
COc1cc(CCCN2C(=O)C(=O)NC[C@@H]2C(C)O)cc(OC)c1OC (stereo partly specified)	MEKK3 PB1 HTS 2.0[inhibitor], MEKK2wt PB1 HTS 2.0[inhibitor] (no result: HCV NS3 hel inh, DNA FID counter) | MEKK2wt confirm inactive | MEKK2mut-MEK5 inactive | MEKK3 confirm inactive
CCC1CCCCN1C(=O)CSC1=NN2CCCC(=O)N=C2S1 (stereo unspecified)	MEKK3 PB1 HTS 132 | MEKK2wt confirm inactive | MEKK2mut-MEK5 inactive | MEKK3 confirm inactive
Cc1ccc(-n2ncc(C(=O)Nc3cc(Cl)cc(Cl)c3)c2C2CCNCC2)cc1C	MEKK2 mut-MEK5 58, DNA FID counter 43, T cruzi repl 55, MEKK2wt PB1 HTS 216 | MEKK2wt confirm inactive | MEKK2mut-MEK5 inactive | MEKK3 confirm inactive
COC(=O)c1ccc(CN2CCN(CCC(C)C)C(CCO)C2)cc1 (stereo unspecified)	none
C#CCOCCOCCOCCNc1nc(N2CCN(C(=O)CCCCCCCCCCNC(=O)[C@H](CO)n3cc(CCCSC)nn3)CC2)nc(N2CCN(C(=O)CCCCCCCCCCNC(=O)[C@H](CO)n3cc(CCCSC)nn3)CC2)n1	none (no result: MEKK2 mut-MEK5, HCV NS3 hel inh, DNA FID counter, MEKK3 PB1 HTS, MEKK2wt PB1 HTS)
Cc1c(C(=O)N(Cc2ccccc2)Cc2cccs2)cnn1-c1ccc(Cl)cc1	MEKK3 PB1 HTS 132 | MEKK2wt confirm inactive | MEKK2mut-MEK5 inactive | MEKK3 confirm inactive
Cc1ccc(Oc2nc(-c3ccccc3)ncc2S(C)(=O)=O)cc1	MEKK3 PB1 HTS 1.0[inhibitor], MEKK2wt PB1 HTS 1.0[inhibitor] | MEKK2wt confirm inactive | MEKK2mut-MEK5 inactive | MEKK3 confirm inactive
COc1cccc(-c2nc(Cc3ccc(OC)c(OC)c3)no2)c1	MEKK2wt PB1 HTS -6.0[inhibitor] | MEKK2wt confirm inactive | MEKK2mut-MEK5 inactive | MEKK3 confirm inactive
Cc1ccc(/C=C/C(=O)Nc2ccc(S(N)(=O)=O)cc2)o1	none
COc1ccccc1NS(=O)(=O)c1cc(Cl)ccc1OC	none
Cc1cc(C)cc(N=Cc2[nH]c3ccc(Br)c(Cl)c3c2O)c1	none
Cc1cccc(NC(=O)C2NC(=O)CC2c2ccccc2)c1C (stereo unspecified)	none
CN1CCN(CCC(=O)Nc2ccc(C3CCCC3)cc2)CC1	MEKK2wt PB1 HTS 142 | MEKK2wt confirm inactive | MEKK2mut-MEK5 inactive | MEKK3 confirm inactive
O=c1cc(-c2ccco2)oc2c1ccc1ccccc12	none
FC(F)(F)c1cc(-c2ccco2)nc(NCc2cccs2)n1	MEKK3 PB1 HTS 122 | MEKK2wt confirm inactive | MEKK2mut-MEK5 inactive | MEKK3 confirm inactive
CCCC[C@@H](CNC)NC[C@H](Cc1ccc(O)cc1)NCCc1ccc(OCC)cc1	MEKK2wt PB1 HTS 153 | MEKK2wt confirm inactive | MEKK2mut-MEK5 inactive | MEKK3 confirm inactive
Cc1ccc(NC(=O)c2ccc(-c3nn(C)c(=O)c4ccccc34)cc2)cc1	none
CCCOc1ccc(C(=O)NCCC(=O)NCCCC(=O)O)cc1	MEKK3 PB1 HTS 130.0 | MEKK2wt confirm inactive | MEKK2mut-MEK5 inactive | MEKK3 confirm inactive
Cc1c(NC(=O)c2ccc(C(=O)Nc3c(C)n(C)n(-c4ccccc4)c3=O)cc2)c(=O)n(-c2ccccc2)n1C	none
Cc1ccc(C(CNC(=O)c2ccc(Br)o2)N2CCN(C)CC2)cc1 (stereo unspecified)	none (no result: MEKK2 mut-MEK5, HCV NS3 hel inh, DNA FID counter, MEKK3 PB1 HTS, MEKK2wt PB1 HTS)
CC(=O)Nc1ccc(S(=O)(=O)Nc2cccc(NC(=O)c3ccco3)c2)cc1	MEKK3 PB1 HTS 45.0[inhibitor] | MEKK2wt confirm inactive | MEKK2mut-MEK5 inactive | MEKK3 confirm inactive
CC(C)Cn1c(SCC(=O)N(C)c2c(N)n(Cc3ccccc3)c(=O)[nH]c2=O)nc2ccccc21	none (no result: MEKK2 mut-MEK5, HCV NS3 hel inh, DNA FID counter, MEKK3 PB1 HTS, MEKK2wt PB1 HTS)
CCN1C(=O)[C@H]2[C@@H](c3ccc(-c4ccc(F)cc4)cc3)N3CCCC[C@@]3(C(=O)OC)[C@H]2C1=O	none (no result: MEKK2 mut-MEK5, HCV NS3 hel inh, DNA FID counter, MEKK3 PB1 HTS, MEKK2wt PB1 HTS)
CCCC(=O)NCn1nnc(-c2ccc(Cl)cc2)n1	MEKK2 mut-MEK5 active, MEKK3 PB1 HTS 221 | MEKK2wt confirm inactive | MEKK2mut-MEK5 inactive | MEKK3 confirm inactive
COc1ccc(CSc2nc3ccccc3c(=O)[nH]2)cc1F	MEKK3 PB1 HTS 6.0[inhibitor], MEKK2wt PB1 HTS 9.0[inhibitor] | MEKK2wt confirm inactive | MEKK2mut-MEK5 inactive | MEKK3 confirm inactive
CCN(c1cccc(C)c1)S(=O)(=O)c1ccc(-n2cccn2)cc1	none
Cc1ccc(/C=C2\SC(=S)N(CCC(=O)NNC(=O)c3ccc(O)cc3)C2=O)cc1	none
COc1ccc(N2C(=O)/C(=C/c3cccnc3)NC2=S)cc1	MEKK3 PB1 HTS 138.0 | MEKK2wt confirm inactive | MEKK2mut-MEK5 inactive | MEKK3 confirm inactive
O=C(C[n+]1ccc(Cc2ccccc2)cc1)Nc1ccccc1	MEKK2 mut-MEK5 64.0 | MEKK2wt confirm inactive | MEKK2mut-MEK5 inactive | MEKK3 confirm inactive
CC(C)CC1NC(=O)N(CCCCN2C(=O)c3ccccc3C2=O)C1=O (stereo unspecified)	MEKK3 PB1 HTS 135 | MEKK2wt confirm inactive | MEKK2mut-MEK5 inactive | MEKK3 confirm inactive
c1ccc2c(c1)cnc1ccccc12	MEKK3 PB1 HTS 37.0[inhibitor], MEKK2wt PB1 HTS 33.0[inhibitor] | MEKK2wt confirm inactive | MEKK2mut-MEK5 inactive | MEKK3 confirm inactive
CC1CCCCN1c1nc2nonc2nc1N1CCCCC1C (stereo unspecified)	MEKK3 PB1 HTS 126.0 | MEKK2wt confirm inactive | MEKK2mut-MEK5 inactive | MEKK3 confirm inactive
COC(CNC(=O)CCc1c(C)nc2c(c(C)nn2-c2ccc(C)cc2)c1C)OC	none
S=C1N(c2ccccc2)C(c2ccc(Cl)cc2)N2CCCN12 (stereo unspecified)	none
Clc1ccc(-c2csc(N/N=C/c3ccco3)n2)cc1	none
Cc1ccccc1Nc1nc(NCc2ccco2)c2ccccc2n1	T cruzi repl 57.6, MEKK2wt PB1 HTS 149.0 | MEKK2wt confirm inactive | MEKK2mut-MEK5 inactive | MEKK3 confirm inactive
C#CCOCCOCCOCCNc1nc(N2CCOCC2)nc(N2CCN(C(=O)[C@H]([C@@H](C)CC)n3cc([C@@H](N)CO)nn3)CC2)n1	none
Cc1ccc(S(=O)(=O)N(C)CCCC(=O)NC(C)(C)C)cc1	none
